# Laboratory results: ChEMBL document CHEMBL5325429, “Antibacterial and antibiofilm activity of permanently ionized quaternary ammonium fluoroquinolones” (Eur J Med Chem, 2023)
# Where a name gives a salt, the structure may show the parent alone. Activity calls are given as the source filed them. The rule behind the calls is not given here.
# Legend:
# Pseudomonas aeruginosa [1] = assay: Antibiofilm activity against Pseudomonas aeruginosa ATCC 15442 assessed as reduction in bacterial biomass at 2.5 to 320 uM incubated for 18 hrs by crystal violet staining based assay; assay type: functional, organism-based; conditions: dose 2.5-320 µM
# How it was run: (§1)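 Pre-exposure biofilm: 10^6 CFU/mL TSB culture with compound (50x DMSO stock), 18 h at 37 °C, shaken at 220 rpm. After the resazurin read, biofilms were ethanol-fixed for 15 min, dried, and stained 5 min with 100x-diluted crystal violet. After two water washes, dye was solubilised in 96% ethanol for about 1 h and read at A595. Total biomass is expressed as % of untreated control.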
# Pseudomonas aeruginosa [2] = assay: Antibiofilm activity against Pseudomonas aeruginosa ATCC 15442 assessed as reduction in bacterial biomass at 1 to 200 uM incubated for 18 hrs by crystal violet staining based assay; assay type: functional, organism-based; conditions: dose 1-200 µM; how it was run: as §1
# Pseudomonas aeruginosa [3] = assay: Antibacterial activity against Pseudomonas aeruginosa ATCC 27853 assessed as bacterial growth inhibition incubated for 24 hrs by broth microdilution assay; assay type: functional
# How it was run: (§2)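 Broth microdilution per CLSI. Colonies from overnight Mueller Hinton agar were suspended in 0.9% saline, set by densitometer, and diluted in cation-adjusted MHB to 1×10^6 CFU/mL. This was mixed 1:1 with compound and incubated 24 h at 37 °C. A600 was read versus untreated control and checked visually. Screen at 50 μM; compounds with ≥80% inhibition went to MIC testing at 75–0.78 μM. […] Two independent experiments, three technical replicates each.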
# Pseudomonas aeruginosa [4] = assay: Antibiofilm activity against Pseudomonas aeruginosa ATCC 15442 assessed as reduction in bacterial viability at 200 uM incubated for 18 hrs; assay type: functional, organism-based
# How it was run: (§3)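 Biofilm viability by resazurin. 10^6 CFU/mL TSB culture was exposed to compound (50x DMSO stock) for 18 h at 37 °C with shaking at 220 rpm. Biofilm was washed once with PBS and stained with resazurin (1:20 in PBS) in the dark at 37 °C for about 1 h (P. aeruginosa) or about 30 min (S. aureus). Fluorescence ex 560/em 590 is given as % of untreated control.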
# Pseudomonas aeruginosa [5] = assay: Antibiofilm activity against Pseudomonas aeruginosa ATCC 15442 assessed as reduction in bacterial viability at 2.5 to 320 uM incubated for 18 hrs; assay type: functional, organism-based; conditions: dose 2.5-320 µM; how it was run: as §3
# Staphylococcus aureus [6] = assay: Antibacterial activity against Staphylococcus aureus ATCC 29213 assessed as bacterial growth inhibition incubated for 24 hrs by broth microdilution assay; assay type: functional; how it was run: as §2
# Pseudomonas aeruginosa [7] = assay: Antibiofilm activity against Pseudomonas aeruginosa ATCC 15442 assessed as reduction in bacterial biomass at 40 to 80 uM incubated for 18 hrs by crystal violet staining based assay relative to control; assay type: functional; parameters: scale not given: the % may be the effect or the level left; conditions: dose 40-80 µM; how it was run: as §1
# Staphylococcus aureus [8] = assay: Antibiofilm activity against Staphylococcus aureus assessed as inhibition of biofilm formation at 2.5 to 5 uM incubated for 18 hrs relative to control; parameters: scale not given: the % may be the effect or the level left; conditions: dose 2.5-5 µM
# Pseudomonas aeruginosa [9] = assay: Antibiofilm activity against Pseudomonas aeruginosa ATCC 15442 assessed as reduction in bacterial viability at 20 to 40 uM incubated for 18 hrs relative to control; assay type: functional; conditions: dose 20-40 µM; how it was run: as §3
# [10] = Cytotoxicity against mouse BALB/3T3 clone A31 cells incubated for 48 hrs by celltiter glo luminescent assay; assay type: toxicity, cell-based
# [11] = Cytotoxicity against mouse BALB/3T3 clone A31 cells assessed as viable cells at 200 uM incubated for 48 hrs by celltiter glo luminescent assay relative to control; assay type: toxicity, cell-based; conditions: read-out: Activity
# Staphylococcus aureus [12] = assay: Antibiofilm activity against Staphylococcus aureus ATCC 25923 assessed as reduction in bacterial viability at 50 uM incubated for 18 hrs by resazurin staining based assay relative to control
# Pseudomonas aeruginosa [13] = assay: Antibiofilm activity against Pseudomonas aeruginosa ATCC 15442 assessed as reduction in bacterial biomass incubated for 18 hrs by crystal violet staining based assay; assay type: functional; how it was run: as §1
# [14] = Cytotoxicity against mouse BALB/3T3 clone A31 cells upto 50 uM incubated for 48 hrs by celltiter glo luminescent assay; assay type: toxicity, cell-based; conditions: balb/3t3 clone a31, 48 h
# [15] = Selectivity index, ratio of CC50 for cytotoxicity against mouse BALB/3T3 clone A31 cells to MIC for antibacterial activity against Staphylococcus aureus ATCC 29213 assessed as bacterial growth inhibition; assay type: toxicity, cell-based; conditions: read-out: Selectivity Index
# Staphylococcus aureus [16] = assay: Antibiofilm activity against Staphylococcus aureus ATCC 25923 assessed as reduction in bacterial biomass at 50 uM incubated for 18 hrs by crystal violet staining based assay relative to control; assay type: functional; parameters: scale not given: the % may be the effect or the level left; how it was run: as §1
# [17] = Selectivity index, ratio of CC50 for cytotoxicity against mouse BALB/3T3 clone A31 cells to MIC for antibacterial activity against Pseudomonas aeruginosa ATCC 27853 assessed as bacterial growth inhibition; assay type: toxicity, cell-based; conditions: read-out: Selectivity Index
# Staphylococcus aureus [18] = assay: Antibiofilm activity against Staphylococcus aureus ATCC 25923 assessed as reduction in bacterial biomass at 50 uM incubated for 18 hrs; assay type: functional, organism-based; how it was run: as §1
# Pseudomonas aeruginosa [19] = assay: Antibiofilm activity against Pseudomonas aeruginosa ATCC 15442 assessed as reduction in biofilm formation at 5 to 25 uM incubated for 18 hrs relative to control; assay type: functional; parameters: scale not given: the % may be the effect or the level left; conditions: dose 5-25 µM
# How it was run: (§4)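 Pre-exposure biofilm assay. Inoculum: TSA colonies grown in TSB at 37 °C, 220 rpm, to OD 0.3–0.35, then diluted 100-fold to about 10^6 CFU/mL. Culture was mixed with compound (50x DMSO stock) and shaken at 220 rpm for 18 h at 37 °C. Biofilm was read by resazurin fluorescence (ex 560/em 590) and by crystal violet A595, as % of untreated control.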
# Pseudomonas aeruginosa [20] = assay: Antibiofilm activity against Pseudomonas aeruginosa ATCC 15442 assessed as reduction in bacterial viability at 10 to 50 uM incubated for 18 hrs; assay type: functional; conditions: dose 10-50 µM; how it was run: as §3
# Staphylococcus aureus [21] = assay: Antibiofilm activity against Staphylococcus aureus ATCC 25923 assessed as assessed as log 10 reduction in CFU at 200 uM incubated for 18 hrs; assay type: functional
# How it was run: (§5)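 Post-exposure CFU count. Biofilms were grown 18 h at 37 °C, 220 rpm, from a 10^6 CFU/mL TSB culture. Planktonic cells were removed, then compound (50x DMSO stock) in fresh TSB was added for a further 24 h. Wells were PBS-washed, scraped into PBS, serially diluted 10-fold and spotted on agar. After 24 h incubation, spots with 3–30 colonies were counted and reported as log10 cells/mL. Two experiments on different days, two technical replicates each.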
# Pseudomonas aeruginosa [22] = assay: Antibiofilm activity against Pseudomonas aeruginosa ATCC 15442 assessed as reduction in bacterial viability incubated for 18 hrs; assay type: functional; how it was run: as §3
# Pseudomonas aeruginosa [23] = assay: Antibiofilm activity against Pseudomonas aeruginosa ATCC 15442 assessed as log 10 reduction in CFU at 200 uM incubated for 18 hrs; assay type: functional; how it was run: as §5
# Pseudomonas aeruginosa [24] = assay: Antibiofilm activity against Pseudomonas aeruginosa ATCC 15442 assessed as reduction in bacterial biomass at 10 to 50 uM incubated for 18 hrs by crystal violet staining based assay; assay type: functional, organism-based; conditions: dose 10-50 µM; how it was run: as §1
# Pseudomonas aeruginosa [25] = assay: Antibiofilm activity against Pseudomonas aeruginosa ATCC 15442 assessed as reduction in biofilm formation at 100 uM incubated for 18 hrs relative to control; assay type: functional; parameters: scale not given: the % may be the effect or the level left; how it was run: as §4
# Pseudomonas aeruginosa [26] = assay: Antibiofilm activity against Pseudomonas aeruginosa ATCC 15442 assessed as reduction in biofilm formation at 25 uM incubated for 18 hrs; assay type: functional, organism-based; how it was run: as §4
# Pseudomonas aeruginosa [27] = assay: Antibiofilm activity against Pseudomonas aeruginosa ATCC 15442 assessed as reduction in bacterial viability at 50 uM incubated for 18 hrs; assay type: functional, organism-based; how it was run: as §3
smiles,measurement,setting,value
O=C(O)c1cn(C2CC2)c2cc(N3CCNCC3)c(F)cc2c1=O [CIPROFLOXACIN HYDROCHLORIDE],Activity,Pseudomonas aeruginosa [1],Active
same,Activity,Pseudomonas aeruginosa [2],inactive
same,MIC,Pseudomonas aeruginosa [3],2.72 µM
same,Activity,Pseudomonas aeruginosa [4],Active
same,Activity,Pseudomonas aeruginosa [5],Active
same,MIC,Staphylococcus aureus [6],1.36 µM
O=C(O)C1=Cc2ccccc2N2C[N+]3(CCN(c4cc5c(cc4F)c(=O)c(C(=O)O)cn5C4CC4)CC3)N=C12.[I-],Activity,Pseudomonas aeruginosa [7],>90%
same,Activity,Staphylococcus aureus [8],>90%
same,Activity,Pseudomonas aeruginosa [9],>90%
C[N+]1(C)CCN(c2cc3c(cc2F)c(=O)c(C(=O)O)cn3C2CC2)CC1.[I-],CC50 at 48 h,[10],> 200 µM
same,"viability at 48 h, 200 µM",[11],108%
same,Activity,Staphylococcus aureus [12],60%
same,MBIC,Pseudomonas aeruginosa [13],50 µM
same,Activity,[14],Non-Toxic
same,selectivity ratio,[15],> 32
same,Activity,Staphylococcus aureus [16],100%
same,selectivity ratio,[17],> 32
same,Activity,Staphylococcus aureus [18],inactive
same,Activity,Pseudomonas aeruginosa [19],>90%
same,MIC,Pseudomonas aeruginosa [3],6.25 µM
same,Activity,Pseudomonas aeruginosa [20],50%
same,Activity,Staphylococcus aureus [21],2 log10CFU
same,MBIC,Pseudomonas aeruginosa [22],25 µM
same,MIC,Staphylococcus aureus [6],6.25 µM
same,Activity,Pseudomonas aeruginosa [23],2 log10CFU
same,Activity,Pseudomonas aeruginosa [24],inactive
C[N+]1(C)CCCN(c2cc3c(cc2F)c(=O)c(C(=O)O)cn3C2CC2)CC1.[I-],CC50 at 48 h,[10],> 200 µM
same,"viability at 48 h, 200 µM",[11],81.7%
same,Activity,Staphylococcus aureus [12],60%
same,MBIC,Pseudomonas aeruginosa [13],50 µM
same,Activity,[14],Non-Toxic
same,selectivity ratio,[15],> 32
same,Activity,Staphylococcus aureus [16],100%
same,selectivity ratio,[17],> 32
same,Activity,Staphylococcus aureus [18],inactive
same,Activity,Pseudomonas aeruginosa [19],>90%
same,Activity,Pseudomonas aeruginosa [7],>90%
same,MIC,Pseudomonas aeruginosa [3],6.25 µM
same,Activity,Staphylococcus aureus [8],>90%
same,Activity,Pseudomonas aeruginosa [20],50%
same,Activity,Staphylococcus aureus [21],2 log10CFU
same,MBIC,Pseudomonas aeruginosa [22],25 µM
same,Activity,Pseudomonas aeruginosa [9],>90%
same,MIC,Staphylococcus aureus [6],6.25 µM
same,Activity,Pseudomonas aeruginosa [23],2 log10CFU
same,Activity,Pseudomonas aeruginosa [24],inactive
CCn1cc(C(=O)O)c(=O)c2cc(F)c(N3CC[N+](C)(C)CC3)cc21,MIC,Pseudomonas aeruginosa [3],> 50 µM
same,MIC,Staphylococcus aureus [6],25 µM
CCn1cc(C(=O)O)c(=O)c2cc(F)c(N3CC[N+]4(CC3)CN3C(=N4)C(C(=O)O)=Cc4ccccc43)nc21.[I-],Activity,Pseudomonas aeruginosa [7],>90%
same,Activity,Staphylococcus aureus [8],>90%
same,Activity,Pseudomonas aeruginosa [9],>90%
CCn1cc(C(=O)O)c(=O)c2cc(F)c(N3CC[N+](C)(C)C(C)C3)c(F)c21 (stereo unspecified),MIC,Pseudomonas aeruginosa [3],75 µM
same,MIC,Staphylococcus aureus [6],25 µM
O=C(O)C1=Cc2ccccc2N2C[N+]3(CCCN(c4cc5c(cc4F)c(=O)c(C(=O)O)cn5C4CC4)CC3)N=C12.[Cl-] (stereo unspecified),CC50 at 48 h,[10],160 µM
same,Activity,Pseudomonas aeruginosa [25],80%
same,"viability at 48 h, 200 µM",[11],1.55%
same,Activity,Pseudomonas aeruginosa [26],Active
same,Activity,[14],Non-Toxic
same,selectivity ratio,[15],6.4
same,selectivity ratio,[17],6.4
same,MIC,Pseudomonas aeruginosa [3],25 µM
same,Activity,Pseudomonas aeruginosa [20],50%
same,MIC,Staphylococcus aureus [6],25 µM
same,Activity,Pseudomonas aeruginosa [23],2 log10CFU
same,Activity,Pseudomonas aeruginosa [27],Active
same,Activity,Pseudomonas aeruginosa [24],inactive
CCn1cc(C(=O)O)c(=O)c2cc(F)c(N3CC[N+]4(CN5C(=N4)C(C(=O)O)=Cc4ccccc45)C(C)C3)c(F)c21.[I-] (stereo unspecified),Activity,Staphylococcus aureus [8],>90%
CCn1cc(C(=O)O)c(=O)c2cc(F)c(N3CC[N+](C)(C)CC3)nc21,MIC,Pseudomonas aeruginosa [3],> 50 µM
same,MIC,Staphylococcus aureus [6],50 µM
CCn1cc(C(=O)O)c(=O)c2cnc(N3CC[N+](C)(C)CC3)nc21,MIC,Pseudomonas aeruginosa [3],> 50 µM
same,MIC,Staphylococcus aureus [6],> 50 µM
